pIC50: −log10 of the molar value.

The values below come from ChEMBL document CHEMBL2311304, “Design, synthesis and in vitro and in vivo antitumor activities of novel bivalent β-carbolines” (Eur J Med Chem, 2013).

Type in all cases: functional, cell-based
One assay concerns SK-OV-3. As to the kind of experiment: Cytotoxicity against human ovary adenocarcinoma SKOV3 cells assessed as reduction in optical density by MTT assay. The settings on record: SK-OV-3, Female gonad. The method in brief: (§1)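 Cells were cultured in RPMI-1640 with 10% (v/v) fetal calf serum, 100 µg ml-1 penicillin and 100 µg ml-1 streptomycin at 37 °C in humidified 5% CO2. Compounds were dissolved in DMSO, with final DMSO at 2% (v/v) or lower. MTT staining was used, with three replicate wells per point. IC50 is the concentration giving a 50% drop in optical density versus untreated cells.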

The subject of another assay is BGC-823. Description: Cytotoxicity against human gastric carcinoma BGC823 cells assessed as reduction in optical density by MTT assay. The method, boiled down:
as §1

For another assay, the system named is KB. Description: Cytotoxicity against human epidermoid carcinoma of the nasopharynx KB cells assessed as reduction in optical density by MTT assay. The method in brief: as §1
In general terms: Tetrazolium dyes change colour on reduction, which living cells bring about.

In a further assay the test system is 769-P. Description: Cytotoxicity against human renal carcinoma 769-P cells assessed as reduction in optical density by MTT assay. The method, boiled down: as §1
The test system of the next assay is A-375. As to the kind of experiment: Cytotoxicity against human malignant melanoma A375 cells assessed as reduction in optical density by MTT assay. The method, boiled down:
as §1

What is called pIC50 is the IC50 on a negative log10 scale, so that one unit is a factor of ten. Consider `Brc1ccc2c(c1)c1ccncc1n2CCCCn1c2ccc(Br)cc2c2ccncc21`, for which the pIC50 in the assay with SK-OV-3 is 5.05; in the assay on BGC-823, below 3.70; in the assay with KB it was below 3.70; with 769-P, 5.51; with A-375 it was below 3.70.

As for `CCOC(=O)c1cc2c3ccccc3n(CCCCCn3c4ccccc4c4cc(C(=O)OCC)nc(-c5cccnc5)c43)c2c(-c2cccnc2)n1`, the pIC50 in the assay with SK-OV-3 was below 3.70; in the assay on BGC-823 it was 4.62; in the assay on KB, 4.80; in the assay with 769-P, 3.88; with A-375, 4.89.

With `c1cncc(-c2nccc3c4ccccc4n(CCCCn4c5ccccc5c5ccnc(-c6cccnc6)c54)c23)c1`, the pIC50 is 4.43 in the assay with SK-OV-3; below 3.70 with BGC-823; below 3.70 with KB; below 3.70 in the assay with 769-P; 4.07 with A-375.

`c1ccc2c(c1)c1ccncc1n2CCCCCCCn1c2ccccc2c2ccncc21`: the pIC50 in the assay on SK-OV-3 was below 3.70; in the assay on BGC-823, below 3.70; in the assay with KB, below 3.70; in the assay on 769-P it was 4.28; in the assay with A-375, below 3.70.

Regarding `Brc1cccc2c3ccncc3n(CCCCCCn3c4cnccc4c4cccc(Br)c43)c12`, the pIC50 in the assay with SK-OV-3, with BGC-823, in the assay with KB, in the assay on 769-P and with A-375 was below 3.70 in each case.

Consider `COc1ccc2c3ccnc(C)c3n(CCCCCCCn3c4cc(OC)ccc4c4ccnc(C)c43)c2c1`, for which the pIC50 is 4.99 with SK-OV-3; 3.98 in the assay with BGC-823; 4.41 with KB; 3.94 in the assay with 769-P; 3.95 with A-375.

As for `Cc1nccc2c3ccccc3n(CCCCCn3c4ccccc4c4ccnc(C)c43)c12`, the pIC50 in the assay on SK-OV-3 is 4.73; with BGC-823 it was below 3.70; in the assay with KB, below 3.70; in the assay on 769-P it was below 3.70; in the assay on A-375, below 3.70.

As for `Cc1nccc2c3ccccc3n(CCCCCCCn3c4ccccc4c4ccnc(C)c43)c12`, the pIC50 in the assay with SK-OV-3 is 4.01; with BGC-823 it was below 3.70; in the assay with KB, below 3.70; in the assay on 769-P, 4.29; in the assay on A-375, below 3.70.

`COc1cc(-c2nccc3c4ccccc4n(CCCCCCCn4c5ccccc5c5ccnc(-c6cc(OC)c(OC)c(OC)c6)c54)c23)cc(OC)c1OC`: the negative-log IC50 (pIC50) in the assay with SK-OV-3 was below 3.70; with BGC-823 it was below 3.70; in the assay on KB, 5.12; with 769-P, 5.48; with A-375, 5.40.

For the compound `Cc1nccc2c3cc(Br)ccc3n(CCCCCn3c4ccc(Br)cc4c4ccnc(C)c43)c12`, the negative-log IC50 (pIC50) was below 3.70 in the assay with SK-OV-3; below 3.70 in the assay with BGC-823; below 3.70 in the assay with KB; 5.37 with 769-P; below 3.70 in the assay on A-375.

In the case of `COc1ccc2c3ccnc(C)c3n(CCCCCn3c4cc(OC)ccc4c4ccnc(C)c43)c2c1`, the negative logarithm of the IC50 (pIC50) was 5.77 in the assay on SK-OV-3; 4.23 in the assay on BGC-823; 5.30 with KB; 4.09 in the assay with 769-P; above 5.85 in the assay with A-375.

Take `CCCCOc1ccc2c3ccnc(C)c3n(CCCCCCn3c4cc(OCCCC)ccc4c4ccnc(C)c43)c2c1`: the pIC50 in the assay with SK-OV-3 was below 3.70; with BGC-823, below 3.70; in the assay with KB it was below 3.70; in the assay on 769-P, 4.25; with A-375 it was below 3.70.

For `Cc1nccc2c3ccccc3n(CCCn3c4ccccc4c4ccnc(C)c43)c12`, the pIC50 in the assay on SK-OV-3 was 4.58; in the assay with BGC-823, below 3.70; in the assay with KB, 3.80; in the assay on 769-P, 3.84; in the assay with A-375, 4.16.

Turning to `Cc1nccc2c3ccc(OC(C)C)cc3n(CCCCCCCCCn3c4cc(OC(C)C)ccc4c4ccnc(C)c43)c12`, the pIC50 was 4.00 in the assay on SK-OV-3; below 3.70 in the assay on BGC-823; 3.95 in the assay with KB; 4.40 in the assay with 769-P; 4.36 with A-375.

As to `c1ccc2c(c1)c1ccncc1n2CCCCCCCCn1c2ccccc2c2ccncc21`, the pIC50 with SK-OV-3 was 4.47; in the assay with BGC-823 it was below 3.70; with KB, below 3.70; in the assay with 769-P, below 3.70; with A-375, below 3.70.

Consider `CCCCOc1ccc2c3ccnc(C)c3n(CCCCn3c4cc(OCCCC)ccc4c4ccnc(C)c43)c2c1`, for which the negative logarithm of the IC50 (pIC50) with SK-OV-3 was 5.26; with BGC-823, 5.07; in the assay on KB, 5.17; in the assay on 769-P it was below 3.70; with A-375, 5.42.

For the compound `CC(C)c1nccc2c3ccccc3n(CCCCCCn3c4ccccc4c4ccnc(C(C)C)c43)c12`, the pIC50 is 4.50 in the assay on SK-OV-3; below 3.70 in the assay with BGC-823; below 3.70 in the assay on KB; 4.73 with 769-P; 4.27 in the assay with A-375.

On to `c1ccc2c(c1)c1ccnc(-c3ccsc3)c1n2CCCCCCCCn1c2ccccc2c2ccnc(-c3ccsc3)c21`, for which the pIC50 is below 3.70 in the assay with SK-OV-3; below 3.70 in the assay on BGC-823; below 3.70 in the assay with KB; below 3.70 in the assay with 769-P; 4.49 in the assay with A-375.

Consider `Cc1nccc2c3ccccc3n(CCCCCCCCn3c4ccccc4c4ccnc(C)c43)c12`, for which the pIC50 with SK-OV-3, in the assay with BGC-823, in the assay on KB, in the assay with 769-P and in the assay on A-375 was below 3.70 throughout.

For the compound `CCOC(=O)c1cc2c3ccccc3n(CCCCCCCCCn3c4ccccc4c4cc(C(=O)OCC)nc(-c5cc(OC)c(OC)c(OC)c5)c43)c2c(-c2cc(OC)c(OC)c(OC)c2)n1`, the pIC50 with SK-OV-3, with BGC-823, in the assay on KB, with 769-P and in the assay on A-375 was below 3.70 throughout.

For `COc1ccc2c3ccnc(C)c3n(CCCCCCn3c4cc(OC)ccc4c4ccnc(C)c43)c2c1`, the pIC50 is 4.93 in the assay on SK-OV-3; below 3.70 in the assay on BGC-823; 3.81 in the assay with KB; below 3.70 with 769-P; 4.45 in the assay on A-375.

`CCOC(=O)c1cc2c3ccccc3n(CCCCCCn3c4ccccc4c4cc(C(=O)OCC)nc(-c5cccnc5)c43)c2c(-c2cccnc2)n1`: the pIC50 in the assay with SK-OV-3 was 4.17; in the assay on BGC-823 it was below 3.70; in the assay on KB, below 3.70; with 769-P, below 3.70; with A-375 it was below 3.70.

Regarding `c1ccc2c(c1)c1ccnc(-c3ccsc3)c1n2CCCCCCn1c2ccccc2c2ccnc(-c3ccsc3)c21`, the pIC50 with SK-OV-3, in the assay on BGC-823, in the assay with KB, in the assay on 769-P and in the assay on A-375 was below 3.70 throughout.

Consider `Cc1nccc2c3ccccc3n(CCCCCCCCCn3c4ccccc4c4ccnc(C)c43)c12`, for which the pIC50 was 4.21 in the assay on SK-OV-3; below 3.70 in the assay on BGC-823; below 3.70 in the assay with KB; below 3.70 with 769-P; 4.24 in the assay with A-375.

For the compound `COc1ccc2c3ccnc(C)c3n(CCCCCCCCn3c4cc(OC)ccc4c4ccnc(C)c43)c2c1`, the pIC50 with SK-OV-3 was 5.15; in the assay with BGC-823, 4.12; in the assay with KB, 5.55; with 769-P, 4.18; in the assay on A-375, 5.21.

For the compound `Cc1nccc2c3ccccc3n(CCCCCCCCCCn3c4ccccc4c4ccnc(C)c43)c12`, the pIC50 with SK-OV-3 was 5.07; with BGC-823, below 3.70; with KB, below 3.70; in the assay on 769-P, 4.79; in the assay on A-375, below 3.70.

On to `CCOC(=O)c1cc2c3ccccc3n(CCCCCCn3c4ccccc4c4cc(C(=O)OCC)nc(-c5cc(OC)c(OC)c(OC)c5)c43)c2c(-c2cc(OC)c(OC)c(OC)c2)n1`, for which the pIC50 in the assay with SK-OV-3, in the assay on BGC-823, in the assay with KB, in the assay on 769-P and with A-375 was below 3.70 throughout.

In the case of `CCOC(=O)c1cc2c3ccccc3n(CCCCCCn3c4ccccc4c4cc(C(=O)OCC)nc(C)c43)c2c(C)n1`, the pIC50 in the assay on SK-OV-3, with BGC-823, in the assay with KB, in the assay on 769-P and with A-375 was below 3.70 in each case.

As for `Cc1nccc2c3cc(Br)ccc3n(CCCCCCn3c4ccc(Br)cc4c4ccnc(C)c43)c12`, the negative-log IC50 (pIC50) in the assay on SK-OV-3 was 4.20; in the assay with BGC-823 it was below 3.70; with KB, below 3.70; with 769-P, below 3.70; in the assay on A-375, below 3.70.

For `CC(C)c1nccc2c3ccccc3n(CCCCCCCCCCn3c4ccccc4c4ccnc(C(C)C)c43)c12`, the pIC50 was below 3.70 in the assay on SK-OV-3; below 3.70 in the assay with BGC-823; below 3.70 with KB; 5.34 in the assay with 769-P; 4.71 in the assay with A-375.
